Columns and labels:
LRP1 = assay: Aβ-induced soluble LRP1 in HBMEC media upon MMP9 inhibition; type: cell-based, human; details: Aβ(1-42) 2μM plus inhibitor 1μM, 48 hours at 37°C, ELISA, n = 3
LDLR = assay: Aβ-induced soluble LDLR in HBMEC media upon MMP9 inhibition; type: cell-based, human; details: Aβ(1-42) 2μM plus inhibitor 1μM, 48 hours at 37°C, ELISA, n = 3
[1] = system: in vitro model of the BBB (HBMEC monolayer); assay: Paracellular marker; type: cell-based, human; details: each SB-3CT concentration (0.1, 0.5, 1, 5, 10μM), data not shown
Method in brief: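 HBMEC were seeded at 100,000 cells/cm² on fibronectin-coated (4 µg/cm²) 0.4 µm-pore inserts (0.3 cm²) to form a polarized monolayer. Inserts holding test compound were exposed to wells with 10 kD lucifer yellow dextran at 37 °C. Basolateral was sampled at time 0 and apical at 0, 30 and 60 min (basolateral-to-apical). Apparent permeability = 1/AC0 × dQ/dt, compared with control.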

apoE-TR mice = assay: Mouse Aβ BBB clearance model: human Aβ; type: in vivo; details: SB-3CT 25 mg/kg i.p., plasma human Aβ(1-42) ELISA, n = 4
HBMEC = assay: LDH cytotoxicity assay in HBMEC extracellular media; type: cell-based, human; details: 48 hours at 37°C, data not shown

Compound	decrease of soluble LRP1 levels compared to Aβ alone (LRP1)	reduction of soluble LDLR levels compared to Aβ alone (LDLR)	BBB monolayer integrity: movement of 10kDa lucifer yellow dextran vs control [1]	extent of Aβ BBB elimination in SB-3CT-treated apoE4-TR mice versus apoE3-TR animals (apoE-TR mice)	LDH release (HBMEC; 20μM Aβ)	cellular toxicity (LDH cytotoxicity assay) (HBMEC; Aβ concentrations 0 to 2μM)
O=S(=O)(CC1CS1)c1ccc(Oc2ccccc2)cc1 (stereo not shown) [SB-3CT]	approximately 40%	approximately 40%	no difference	the same as that observed in the apoE3-TR animals	–	–
CNC(=O)[C@@H](NC(=O)[C@H](CC(C)C)[C@H](O)C(=O)NO)C(C)(C)C [marimastat]	–	approximately 40%	–	–	–	–
Aβ(1-42): unlabeled human beta-amyloid (1-42) peptide, purchased from Invitrogen, used in monomeric form	–	–	–	–	significant increase in LDH release	no cellular toxicity was observed

Source: PMC6842100 (Molecular neurobiology, 2019)
